Published values from different studies.
Protocols differ between the studies behind these lines.
Target: Serine/threonine-protein kinase MARK2 (MARK2, Homo sapiens, UniProt Q7KZI7)

For `CC(C)(C)c1cc(C=C(C#N)C#N)cc(Br)c1O`, the remaining activity was 81.6% (enzyme activity; inhibitor; 0.5 µM).
With `Nc1ncc(-c2nc(N3CCOCC3)nc(N3CCOCC3)n2)c(C(F)F)n1` the remaining binding was 77% (binding; competition with immobilised ligand; 10 µM).
`COc1ncccc1-c1cnn2ccc(N3CCN(C(=O)OC(C)C)CC3)nc12` gave a remaining binding of 80% (binding; competition with immobilised ligand; 1 µM).
`C#Cc1n[nH]c2c(-c3cn([C@@H](C)c4ccccc4)c(=O)[nH]c3=O)cc(F)cc12` has an inhibition of 2% (enzyme activity; inhibitor; 0.1 µM).
The inhibition of `Cn1cc(-c2cccc(N3CCc4c(sc5c4CC(C)(C)C5)C3=O)c2CO)cc(Nc2ccncn2)c1=O` is reported as 10% (enzyme activity; inhibitor; 1 µM).
The inhibition of `C#Cc1n[nH]c2c(-c3cn(C(C)c4ccccn4)c(=O)[nH]c3=O)cc(F)cc12` (stereo not shown) is reported as 5.8% (enzyme activity; inhibitor; 1 µM).
For `Cn1cc(-c2cc(F)cc(N3CCn4c(cc5c4CCCC5)C3=O)c2CO)cc(Nc2ccc(N3CCN(C4COC4)CC3)cn2)c1=O`, the inhibition was 14% (enzyme activity; inhibitor; 0.1 µM).
`O=c1[nH]c2ccccc2n1C1CCN(Cc2ccc(-c3[nH]c4cc5ncnc5cc4nc3-c3ccccc3)cc2)CC1` gave a remaining signal of 92.2% (cell-free assay; 0.5 µM).
The remaining binding of `Cc1nn(C)cc1-c1nc2c(N3CCN(Cc4ccc(Cl)cc4)CC3)c(Cl)cnc2[nH]1` is reported as 93% (binding; competition with immobilised ligand; 1 µM).
`Cn1cncc1[C@](O)(COc1ccc(C#N)cc1-c1ccc(OC(F)(F)F)cc1)c1ccc(C#N)cc1` has a remaining binding of 95% (cell-free assay; competition with immobilised ligand; 1 µM).
